Test results taken from ChEMBL document CHEMBL1134286, “Novel erythromycin derivatives with aryl groups tethered to the C-6 position are potent protein synthesis inhibitors and active against multidrug-resistant respiratory pathogens” (J Med Chem, 2001).
In brackets after ≈: the same amount, converted by molar mass.

What was measured:
Assay type in all cases: functional
[1] = system: Staphylococcus aureus; experiment: Minimum inhibitory concentration against Staphylococcus aureus A 5177 MLSB-i
Procedure, shortened: (§1)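 MICs were determined by agar dilution following National Committee for Clinical Laboratory Standards recommendations. Values are in µg/mL.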

[2] = system: Staphylococcus aureus; experiment: Minimum inhibitory concentration against Staphylococcus aureus A 5278 MLSB-c; procedure, shortened: as §1
[3] = Minimum inhibitory concentration against Streptococcus pyogenes PIU2548 efflux; procedure, shortened: as §1
[4] = system: Streptococcus pneumoniae; experiment: Minimum inhibitory concentration against Streptococcus pneumoniae 5649 efflux; procedure, shortened: as §1
[5] = Minimum inhibitory concentration against Streptococcus pneumoniae 5737 MLSB; procedure, shortened: as §1
[6] = system: Streptococcus pneumoniae; experiment: Minimum inhibitory concentration against Streptococcus pneumoniae ATCC 6303 Ery-S; procedure, shortened: as §1
[7] = Minimum inhibitory concentration against Streptococcus pyogenes 930MLSB; procedure, shortened: as §1
[8] = system: Staphylococcus aureus; experiment: Minimum inhibitory concentration against Staphylococcus aureus ATCC 6538PEry-S; conditions: ATCC 6538P; procedure, shortened: as §1
[9] = Minimum inhibitory concentration against Streptococcus pyogenes EES 61 Ery-S; procedure, shortened: as §1
[10] = Minimum inhibitory concentration against Haemophilus influenzae DILL Amp-R; procedure, shortened: as §1
[11] = species on record: Mus musculus; experiment: Mouse protection tests for effective dose against Staphylococcus aureus 10649 ((erythromycin susceptible strain)) infected mice
[12] = species on record: Mus musculus; experiment: Mouse protection tests for effective dose against Streptococcus pneumoniae 6303 ((erythromycin susceptible strain)) infected mice
[13] = system: Staphylococcus aureus; experiment: Minimum inhibitory concentration against Staphylococcus aureus 10649 (erythromycin susceptible strain); procedure, shortened: as §1
[14] = system: Streptococcus pneumoniae; experiment: Minimum inhibitory concentration against Streptococcus pneumoniae 6303 (erythromycin susceptible strain); procedure, shortened: as §1

Row | MIC [1] [µg/mL] | MIC [2] [µg/mL] | MIC [3] [µg/mL] | MIC [4] [µg/mL] | MIC [5] [µg/mL] | MIC [6] [µg/mL] | MIC [7] [µg/mL] | MIC [8] [µg/mL] | MIC [9] [µg/mL] | MIC [10] [µg/mL] | MIC [13] [µg/mL] | MIC [14] [µg/mL] | SMILES | ED50 [11] [mg/kg] | ED50 [12] [mg/kg]
1 | 0.1 (≈ 0.132 µM) | > 100 | 2 (≈ 2.65 µM) | 4 (≈ 5.3 µM) | 8 (≈ 10.6 µM) | 0.03 (≈ 0.0397 µM) | 4 (≈ 5.3 µM) | 0.1 (≈ 0.132 µM) | 0.03 (≈ 0.0397 µM) | 4 (≈ 5.3 µM) | – | – | CC[C@H]1OC(=O)[C@H](C)C(=O)[C@H](C)[C@@H](O[C@@H]2O[C@H](C)C[C@H](N(C)C)[C@H]2O)[C@](C)(OC/C=C/c2ccc3[nH]cnc3c2)C[C@@H](C)C(=O)[C@H](C)[C@H]2NC(=O)O[C@@]21C | – | –
2 | 0.05 (≈ 0.0652 µM) | > 100 | 0.5 (≈ 0.652 µM) | 0.5 (≈ 0.652 µM) | 0.25 (≈ 0.326 µM) | 0.008 (≈ 0.0104 µM) | 4 (≈ 5.22 µM) | 0.05 (≈ 0.0652 µM) | 0.015 (≈ 0.0196 µM) | 2 (≈ 2.61 µM) | 0.05 (≈ 0.0652 µM) | 0.008 (≈ 0.0104 µM) | CC[C@H]1OC(=O)[C@H](C)C(=O)[C@H](C)[C@@H](O[C@@H]2O[C@H](C)C[C@H](N(C)C)[C@H]2O)[C@](C)(OC/C=C/c2cnc3ccncc3c2)C[C@@H](C)C(=O)[C@H](C)[C@H]2NC(=O)O[C@@]21C | 12.5 | > 50
3 | 0.39 (≈ 0.533 µM) | > 100 | 2 (≈ 2.73 µM) | 2 (≈ 2.73 µM) | > 128 | 0.03 (≈ 0.041 µM) | > 128 | 0.2 (≈ 0.273 µM) | 0.03 (≈ 0.041 µM) | 2 (≈ 2.73 µM) | – | – | CC[C@H]1OC(=O)[C@H](C)C(=O)[C@H](C)[C@@H](O[C@@H]2O[C@H](C)C[C@H](N(C)C)[C@H]2O)[C@](C)(OCCNCc2ccccc2)C[C@@H](C)C(=O)[C@H](C)[C@H]2NC(=O)O[C@@]21C | – | –
4 | 0.1 (≈ 0.14 µM) | > 100 | 0.25 (≈ 0.35 µM) | 0.25 (≈ 0.35 µM) | 64 (≈ 89.5 µM) | 0.03 (≈ 0.042 µM) | 64 (≈ 89.5 µM) | 0.1 (≈ 0.14 µM) | 0.03 (≈ 0.042 µM) | 4 (≈ 5.6 µM) | 0.1 (≈ 0.14 µM) | 0.03 (≈ 0.042 µM) | CC[C@H]1OC(=O)[C@H](C)C(=O)[C@H](C)[C@@H](O[C@@H]2O[C@H](C)C[C@H](N(C)C)[C@H]2O)[C@](C)(OC/C=C/c2ccccc2)C[C@@H](C)C(=O)[C@H](C)[C@H]2NC(=O)O[C@@]21C | 30.2 | > 40
5 | 0.1 (≈ 0.134 µM) | > 100 | 2 (≈ 2.68 µM) | 2 (≈ 2.68 µM) | > 128 | 0.03 (≈ 0.0402 µM) | > 128 | 0.2 (≈ 0.268 µM) | 0.03 (≈ 0.0402 µM) | 4 (≈ 5.36 µM) | – | – | CC[C@H]1OC(=O)[C@H](C)C(=O)[C@H](C)[C@@H](O[C@@H]2O[C@H](C)C[C@H](N(C)C)[C@H]2O)[C@](C)(OCCNCCc2ccccc2)C[C@@H](C)C(=O)[C@H](C)[C@H]2NC(=O)O[C@@]21C | – | –

Continued, compound first:

Row | SMILES | MIC [1] [µg/mL] | MIC [2] [µg/mL] | MIC [3] [µg/mL] | MIC [4] [µg/mL] | MIC [5] [µg/mL] | MIC [6] [µg/mL] | MIC [7] [µg/mL] | MIC [8] [µg/mL] | MIC [9] [µg/mL] | MIC [10] [µg/mL] | MIC [13] [µg/mL] | MIC [14] [µg/mL] | ED50 [11] [mg/kg] | ED50 [12] [mg/kg]
6 | CC[C@H]1OC(=O)[C@H](C)C(=O)[C@H](C)[C@@H](O[C@@H]2O[C@H](C)C[C@H](N(C)C)[C@H]2O)[C@](C)(OC/C=C/c2cnc3nccnc3c2)C[C@@H](C)C(=O)[C@H](C)[C@H]2NC(=O)O[C@@]21C | 0.2 (≈ 0.26 µM) | > 100 | 2 (≈ 2.6 µM) | 2 (≈ 2.6 µM) | 1 (≈ 1.3 µM) | 0.015 (≈ 0.0195 µM) | 4 (≈ 5.21 µM) | 0.2 (≈ 0.26 µM) | 0.015 (≈ 0.0195 µM) | 4 (≈ 5.21 µM) | – | – | – | –
7 | CC[C@H]1OC(=O)[C@H](C)C(=O)[C@H](C)[C@@H](O[C@@H]2O[C@H](C)C[C@H](N(C)C)[C@H]2O)[C@](C)(OC/C=C/c2ccc(OC)cc2)C[C@@H](C)C(=O)[C@H](C)[C@@H](O)[C@]1(C)O | 1.56 (≈ 2.17 µM) | > 100 | 2 (≈ 2.78 µM) | 2 (≈ 2.78 µM) | 128 (≈ 178 µM) | 1 (≈ 1.39 µM) | 64 (≈ 88.9 µM) | 1.56 (≈ 2.17 µM) | 0.25 (≈ 0.347 µM) | 128 (≈ 178 µM) | – | – | – | –
8 | CC[C@H]1OC(=O)[C@H](C)C(=O)[C@H](C)[C@@H](O[C@@H]2O[C@H](C)C[C@H](N(C)C)[C@H]2O)[C@](C)(OC/C=C/c2cnc3ccccc3c2)C[C@@H](C)C(=O)[C@H](C)[C@@H](O)[C@]1(C)O | 0.2 (≈ 0.27 µM) | > 100 | 0.1 (≈ 0.135 µM) | 0.25 (≈ 0.337 µM) | 16 (≈ 21.6 µM) | 0.03 (≈ 0.0405 µM) | 100 (≈ 135 µM) | 0.2 (≈ 0.27 µM) | 0.2 (≈ 0.27 µM) | 16 (≈ 21.6 µM) | 0.2 (≈ 0.27 µM) | 0.03 (≈ 0.0405 µM) | 27.2 | > 40
9 | CC[C@H]1OC(=O)[C@H](C)C(=O)[C@H](C)[C@@H](O[C@@H]2O[C@H](C)C[C@H](N(C)C)[C@H]2O)[C@](C)(OC)C[C@@H](C)C(=O)[C@H](C)[C@H]2N(CCCCn3cnc(-c4cccnc4)c3)C(=O)O[C@]12C [TELITHROMYCIN] | – | – | – | – | – | – | – | – | – | – | 0.1 (≈ 0.123 µM) | 0.004 (≈ 0.00493 µM) | 12.5 | 34.1
